Data set [1] addresses T1, Vascular endothelial growth factor receptor 2 (Homo sapiens, UniProt P35968). As to the kind of experiment: Inhibition of VEGF-induced KDR autophosphorylation expressed in HEK293 cells. The data set is classed as functional, cell-based.
The target in data set [2] is T1, Vascular endothelial growth factor receptor 2. Kind of data set: Inhibition of KDR.
A short description of data set [3]: Metabolic stability in rat liver microsome. It is filed as ADME. The settings on record: liver microsomes. (Microsomes from liver hold many membrane-bound enzymes, among them those of drug oxidation.)
For data set [4], the target named is Voltage-gated inwardly rectifying potassium channel KCNH2 (Homo sapiens, UniProt Q12809). As to the kind of experiment: Displacement of [35S][…] from human ERG expressed in HEK293 cells. The data set is classed as cell-based. Conditions: read-out: Inflection point. (In general: Loss of bound radioactivity is the signal in a displacement assay; it reports binding, not function.)
Voltage-gated inwardly rectifying potassium channel KCNH2, sequence (Q12809 whole entry): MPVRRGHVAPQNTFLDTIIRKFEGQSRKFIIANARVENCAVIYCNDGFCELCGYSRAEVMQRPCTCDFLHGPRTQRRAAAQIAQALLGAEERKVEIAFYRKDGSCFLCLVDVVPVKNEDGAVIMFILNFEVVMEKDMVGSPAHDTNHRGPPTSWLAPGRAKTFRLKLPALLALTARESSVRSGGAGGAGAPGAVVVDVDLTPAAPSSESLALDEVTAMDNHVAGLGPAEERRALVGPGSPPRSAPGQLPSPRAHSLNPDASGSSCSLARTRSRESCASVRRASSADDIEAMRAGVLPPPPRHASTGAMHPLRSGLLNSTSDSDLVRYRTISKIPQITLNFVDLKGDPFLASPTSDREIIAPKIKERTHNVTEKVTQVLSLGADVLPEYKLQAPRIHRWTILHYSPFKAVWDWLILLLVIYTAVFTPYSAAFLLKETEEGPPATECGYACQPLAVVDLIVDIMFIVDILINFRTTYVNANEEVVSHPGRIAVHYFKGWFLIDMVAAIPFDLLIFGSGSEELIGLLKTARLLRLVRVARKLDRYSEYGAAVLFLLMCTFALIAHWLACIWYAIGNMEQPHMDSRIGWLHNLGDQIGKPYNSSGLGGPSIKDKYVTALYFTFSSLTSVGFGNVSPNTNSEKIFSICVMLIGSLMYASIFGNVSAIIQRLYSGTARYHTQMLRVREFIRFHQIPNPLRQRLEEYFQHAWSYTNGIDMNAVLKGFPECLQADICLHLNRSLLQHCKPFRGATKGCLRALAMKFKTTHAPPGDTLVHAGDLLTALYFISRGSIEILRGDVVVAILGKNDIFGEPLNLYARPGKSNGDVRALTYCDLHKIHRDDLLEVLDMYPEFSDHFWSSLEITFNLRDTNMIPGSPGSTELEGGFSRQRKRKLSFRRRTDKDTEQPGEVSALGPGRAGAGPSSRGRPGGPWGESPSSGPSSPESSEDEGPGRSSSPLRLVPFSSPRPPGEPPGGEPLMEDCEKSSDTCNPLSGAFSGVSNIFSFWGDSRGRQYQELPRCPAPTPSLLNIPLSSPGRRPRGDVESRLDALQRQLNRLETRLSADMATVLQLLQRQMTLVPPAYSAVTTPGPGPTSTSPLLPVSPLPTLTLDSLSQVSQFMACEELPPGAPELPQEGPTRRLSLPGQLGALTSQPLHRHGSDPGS

Data set [5] can be described thus: Lipophilicity, log P of the compound. It is filed as physicochemical. The settings on record: octanol/water.
The nature of data set [6]: Half life in Beagle dog at 1 mg/kg, iv and 1 mg/kg, po. The data set is classed as ADME, organism-based, Canis lupus familiaris. The settings on record: in vivo. The method in brief:
(§1)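 Fasted beagle dogs, two per compound; iv 1 mg/kg as a DMSO solution; po 1 mg/kg as a solution in 0.05 M citric acid (aq) or HCl-acidified methocel. Plasma half-life, clearance, Vdss and oral bioavailability F taken as the average of the two dogs.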

A short description of data set [7]: Clearance in Beagle dog at 1 mg/kg, iv and 1 mg/kg, po. Conditions: in vivo. It is filed as ADME, organism-based, Canis lupus familiaris. The method in brief:
as §1

A short description of data set [8]: Volume of distribution in Beagle dog at 1 mg/kg, iv and 1 mg/kg, po. Conditions: in vivo, read-out: Vdss. It is filed as ADME, organism-based, Canis lupus familiaris. In a few lines: as §1
The nature of data set [9]: Bioavailability in Beagle dog at 1 mg/kg, iv and 1 mg/kg, po. The settings on record: in vivo. The data set is classed as ADME, organism-based, Canis lupus familiaris. The method in brief: as §1
The species entered for a further data set is Homo sapiens. As to the kind of experiment: Protein binding in human plasma. Conditions: read-out: PPB (converted).
Data set [10] can be described thus: Half life in Beagle dog at 0.25 mg/kg, iv and 1 mg/kg, po. The data set is classed as ADME, organism-based, Canis lupus familiaris. The settings on record: in vivo. In a few lines: (§2)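 Fasted beagle dogs, two per compound; iv 0.25 mg/kg as a DMSO solution, po 1 mpk as a solution in HCl-acidified methocel or 0.05 M citric acid (aq). Half-life, plasma clearance and steady-state volume of distribution taken from the iv leg; values are the average of the two dogs.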

The nature of data set [11]: Clearance in Beagle dog at 0.25 mg/kg, iv and 1 mg/kg, po. The data set is classed as ADME, organism-based, Canis lupus familiaris. Conditions: in vivo. In a few lines:
as §2

A short description of data set [12]: Volume of distribution in Beagle dog at 0.25 mg/kg, iv and 1 mg/kg, po. It is filed as ADME, organism-based, Canis lupus familiaris. The settings on record: in vivo, read-out: Vdss. The method in brief: as §2
The test system of data set [13] is Canis familiaris. Kind of data set: Increase in QT prolongation in anesthetized dog at 0.59 uM plasma level. The data set is classed as functional, Canis lupus familiaris.
The test system of data set [14] is Canis familiaris. As to the kind of experiment: Increase in QT prolongation in anesthetized dog up to 22 uM plasma level. It is filed as functional, organism-based. The settings on record: Canis lupus familiaris.
The target in another data set is Cytochrome P450 2C9 (Homo sapiens, UniProt P11712). Kind of data set: Inhibition of human CYP2C9. The data set is classed as ADME. In a few lines: (§3)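 Human liver microsomes; inhibition of probe-substrate metabolism measured with diclofenac (CYP2C9), […] (CYP2D6) and testosterone (CYP3A4).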
Cytochrome P450 2C9, sequence (P11712 whole entry): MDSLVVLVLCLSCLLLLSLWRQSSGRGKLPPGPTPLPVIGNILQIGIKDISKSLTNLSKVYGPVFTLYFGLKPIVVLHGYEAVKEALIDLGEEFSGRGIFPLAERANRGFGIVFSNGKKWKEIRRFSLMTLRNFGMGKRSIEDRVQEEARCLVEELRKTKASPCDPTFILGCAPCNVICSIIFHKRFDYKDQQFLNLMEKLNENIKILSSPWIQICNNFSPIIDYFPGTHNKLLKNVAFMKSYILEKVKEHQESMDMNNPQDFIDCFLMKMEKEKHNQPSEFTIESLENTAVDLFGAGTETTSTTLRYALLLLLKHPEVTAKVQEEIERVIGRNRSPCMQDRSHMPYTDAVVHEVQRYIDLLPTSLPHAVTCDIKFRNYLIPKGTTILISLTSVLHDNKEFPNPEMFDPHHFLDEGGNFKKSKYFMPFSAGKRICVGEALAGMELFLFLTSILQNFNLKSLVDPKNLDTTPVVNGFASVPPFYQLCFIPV
In the next data set the target is Cytochrome P450 2D6 (Homo sapiens, UniProt P10635). Kind of data set: Inhibition of human CYP2D6. The data set is classed as ADME. In a few lines: as §3
Cytochrome P450 2D6, sequence (P10635 whole entry): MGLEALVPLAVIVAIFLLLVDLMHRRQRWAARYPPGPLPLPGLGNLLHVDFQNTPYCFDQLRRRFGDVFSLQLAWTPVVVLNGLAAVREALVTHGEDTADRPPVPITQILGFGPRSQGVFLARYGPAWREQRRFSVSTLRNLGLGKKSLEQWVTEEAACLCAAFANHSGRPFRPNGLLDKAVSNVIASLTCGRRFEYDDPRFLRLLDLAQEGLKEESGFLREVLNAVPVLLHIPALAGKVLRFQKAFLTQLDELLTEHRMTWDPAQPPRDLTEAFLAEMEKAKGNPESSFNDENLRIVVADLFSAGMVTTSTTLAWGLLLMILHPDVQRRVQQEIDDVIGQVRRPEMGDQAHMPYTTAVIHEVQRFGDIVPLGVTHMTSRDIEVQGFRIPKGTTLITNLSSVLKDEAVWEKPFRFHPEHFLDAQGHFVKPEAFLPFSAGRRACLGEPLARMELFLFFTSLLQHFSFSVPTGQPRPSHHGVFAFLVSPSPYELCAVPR
In another data set the target is Cytochrome P450 3A4 (Homo sapiens, UniProt P08684). As to the kind of experiment: Inhibition of human CYP3A4. The data set is classed as ADME. In a few lines:
as §3

Data set [15] concerns Canis familiaris. As to the kind of experiment: Increase in QT prolongation in anesthetized dog up to 60 uM plasma level. The settings on record: Canis lupus familiaris.
For the next data set, the system named is Rattus norvegicus. As to the kind of experiment: Metabolic stability measured as N-Glucuronidation of the parent compound in iv dosed rat. It is filed as ADME, organism-based. The settings on record: in vivo.
The subject of a further data set is Rhesus monkey. Kind of data set: Metabolic stability measured as N-Glucuronidation of the parent compound in iv dosed rhesus monkey. It is filed as ADME, organism-based, Macaca mulatta. Conditions: in vivo.
The nature of data set [16]: Clearance in Sprague-Dawley rat at 2 mg/kg, iv and 10 mg/kg, po. The data set is classed as ADME, organism-based. Conditions: in vivo. In a few lines:
(§4)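 Fasted male Sprague-Dawley rats, three per group: 2 mg/kg bolus iv as a DMSO solution and 10 mg/kg by oral gavage as a solution in 0.05 M citric acid. Clearance, Vdss and F given as mean with standard deviation.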

A short description of data set [17]: Volume of distribution in Sprague-Dawley rat at 2 mg/kg, iv and 10 mg/kg, po. The data set is classed as ADME, organism-based. Conditions: in vivo, read-out: Vdss. In a few lines:
as §4

A short description of data set [18]: Clearance in rhesus monkey at 1 mg/kg, iv and 1 mg/kg, po. The data set is classed as ADME, organism-based, Macaca mulatta. Conditions: in vivo. The method in brief:
(§5)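 Fasted rhesus monkeys, two, crossover design: 1 mg/kg po as a solution in 0.05 M citric acid, and on a separate occasion 1 mg/kg iv as a DMSO solution. Half-life, clearance, Vdss and F reported as the two-animal average.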

Data set [19] is described as follows: Volume of distribution in rhesus monkey at 1 mg/kg, iv and 1 mg/kg, po. Conditions: in vivo, read-out: Vdss. It is filed as ADME, organism-based, Macaca mulatta. The method in brief: as §5
Data set [20] is described as follows: Bioavailability in rhesus monkey at 1 mg/kg, iv and 1 mg/kg, po. The data set is classed as ADME, organism-based, Macaca mulatta. The settings on record: in vivo. The method in brief: as §5
In data set [21] the target is Vascular endothelial growth factor receptor 2 (Mus musculus, UniProt P35918). As to the kind of experiment: Inhibition of VEGF-induced mouse lung KDR phosphorylation. The method in brief:
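Tyrosine phosphorylation of lung KDR compared between treated and untreated lungs as a function of dose and time after dosing. In vivo IC50 expressed as plasma concentration.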

This is an account of results in ChEMBL document CHEMBL1149259, “Potent N-(1,3-thiazol-2-yl)pyridin-2-amine vascular endothelial growth factor receptor tyrosine kinase inhibitors with excellent pharmacokinetics and low affinity for the hERG ion channel” (J Med Chem, 2004).

Structures are written as SMILES. Activity calls are given as the source filed them. No cut-off for these calls is given here. Where only a bound is given, the exact number is not on record here.

T1 sequence (P35968 whole entry): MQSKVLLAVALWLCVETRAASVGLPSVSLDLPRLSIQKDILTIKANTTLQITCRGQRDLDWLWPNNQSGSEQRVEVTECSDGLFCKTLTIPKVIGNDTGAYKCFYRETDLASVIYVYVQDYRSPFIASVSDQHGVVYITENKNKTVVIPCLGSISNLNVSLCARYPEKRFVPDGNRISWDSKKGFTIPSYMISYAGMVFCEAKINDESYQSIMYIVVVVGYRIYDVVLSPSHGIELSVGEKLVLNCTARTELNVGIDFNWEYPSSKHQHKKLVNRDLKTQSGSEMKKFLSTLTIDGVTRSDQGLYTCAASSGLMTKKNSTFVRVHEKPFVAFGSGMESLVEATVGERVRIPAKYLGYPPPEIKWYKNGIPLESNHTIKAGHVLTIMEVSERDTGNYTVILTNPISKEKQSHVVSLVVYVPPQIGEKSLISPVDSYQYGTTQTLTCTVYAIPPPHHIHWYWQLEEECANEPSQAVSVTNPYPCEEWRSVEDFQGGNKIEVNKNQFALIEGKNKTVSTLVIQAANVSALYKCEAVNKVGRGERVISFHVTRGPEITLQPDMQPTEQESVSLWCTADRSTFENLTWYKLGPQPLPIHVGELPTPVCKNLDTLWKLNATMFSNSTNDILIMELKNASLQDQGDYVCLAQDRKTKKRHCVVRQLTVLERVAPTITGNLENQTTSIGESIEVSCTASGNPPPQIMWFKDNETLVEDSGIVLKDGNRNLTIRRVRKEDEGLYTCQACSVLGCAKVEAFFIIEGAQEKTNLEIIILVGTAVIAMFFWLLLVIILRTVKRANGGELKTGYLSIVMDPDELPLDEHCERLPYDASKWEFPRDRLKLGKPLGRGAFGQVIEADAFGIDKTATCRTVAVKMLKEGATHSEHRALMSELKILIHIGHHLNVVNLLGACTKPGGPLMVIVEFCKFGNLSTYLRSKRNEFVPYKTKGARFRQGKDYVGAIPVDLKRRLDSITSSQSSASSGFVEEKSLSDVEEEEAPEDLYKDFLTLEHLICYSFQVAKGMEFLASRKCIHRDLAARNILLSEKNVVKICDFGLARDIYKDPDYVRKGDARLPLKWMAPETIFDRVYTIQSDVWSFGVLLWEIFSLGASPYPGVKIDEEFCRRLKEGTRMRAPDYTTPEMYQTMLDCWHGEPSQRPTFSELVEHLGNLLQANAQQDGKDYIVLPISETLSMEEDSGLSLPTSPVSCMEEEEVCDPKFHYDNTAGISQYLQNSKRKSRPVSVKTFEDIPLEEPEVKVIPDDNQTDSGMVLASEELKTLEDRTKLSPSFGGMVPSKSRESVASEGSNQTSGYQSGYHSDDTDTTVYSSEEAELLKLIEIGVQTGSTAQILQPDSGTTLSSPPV
Cytochrome P450 3A4, sequence (P08684 whole entry): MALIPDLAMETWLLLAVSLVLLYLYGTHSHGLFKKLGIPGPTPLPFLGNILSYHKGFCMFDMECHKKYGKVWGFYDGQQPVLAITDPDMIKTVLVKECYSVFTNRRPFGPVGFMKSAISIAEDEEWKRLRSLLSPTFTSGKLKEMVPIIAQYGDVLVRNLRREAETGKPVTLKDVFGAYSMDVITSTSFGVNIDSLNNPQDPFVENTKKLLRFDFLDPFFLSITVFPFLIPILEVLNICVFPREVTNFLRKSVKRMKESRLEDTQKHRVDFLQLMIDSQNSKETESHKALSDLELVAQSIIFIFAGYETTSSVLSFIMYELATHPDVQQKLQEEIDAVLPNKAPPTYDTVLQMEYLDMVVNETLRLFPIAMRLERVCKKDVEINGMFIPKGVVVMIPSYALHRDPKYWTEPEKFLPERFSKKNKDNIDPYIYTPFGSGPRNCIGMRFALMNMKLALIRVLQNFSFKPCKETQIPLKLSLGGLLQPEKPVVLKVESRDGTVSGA

For orientation: half-life means the time in which the quantity being followed falls by half. As to `c1ccc(-c2cnc(Nc3cc(CN4CCCC4)ccn3)s2)cc1`, the IC50 in [1] came to 0.015 µM; in [2] it was 0.003 µM. Further, the half-life in [3] amounted to 8 min.

The term logP denotes the decadic logarithm of the partition coefficient of the neutral form, usually between octanol and water. The bioavailability is the share of a dose that reaches the circulation, judged against a reference dose that is usually intravenous. For the molecule `N#Cc1cnc(Nc2cc(CN3CCN(C(=O)CO)CC3)ccn2)s1`, the IC50 was determined as 0.035 µM in data set [1], 0.009 µM in [2] and 9.87 µM in data set [4]. In data set [5], this molecule showed a logP of 1.68. This molecule had a half-life in data set [6] of 6.6 h. In data set [7], the clearance came out at 0.88 mL/min/kg. The Vd in data set [8] worked out at 0.47 L/kg. Besides, the bioavailability in [9] worked out at 61%. In the data set filed under Homo sapiens, the fraction unbound is 0.262.

For `CN(C)C(=O)N1CCN(Cc2ccnc(Nc3ncc(C#N)s3)c2)CC1`, the IC50 worked out at 0.04 µM in data set [1], 0.01 µM in [2] and 3.51 µM in data set [4]. For the same molecule, the logP in [5] stood at 2.74. Moreover, the half-life in [10] is 2 h. Moreover, the clearance in [11] was determined as 7.4 mL/min/kg. Moreover, the Vd in data set [12] came to 0.88 L/kg. Moreover, in the data set listed under Homo sapiens, the fraction unbound is 0.041.

Regarding `c1ccc(-c2cnc(Nc3ccc(CN4CCCC4)cn3)s2)cc1`, the IC50 in data set [4] was determined as 0.008 µM. This molecule displayed an Activity with Canis familiaris [13] of 10%.

Turning to `N#Cc1cnc(Nc2cc(CN3CCN(C(N)=O)CC3)ccn2)s1`, in data set [4], the IC50 came out at 24.7 µM. Moreover, the half-life in data set [10] was 2.9 h. Moreover, in data set [11], the clearance turned out to be 2.6 mL/min/kg. Besides, the Vd in data set [12] turned out to be 0.34 L/kg.

Consider `CS(=O)(=O)N1CCN(Cc2ccnc(Nc3ncc(-c4ccccc4)s3)c2)CC1`, for which the IC50 in data set [4] came out at 0.13 µM.

Turning to `CNC(=O)N1CCN(Cc2ccnc(Nc3ncc(C#N)s3)c2C)CC1`, the outcome in the data set on Canis familiaris [14] was inactive. The IC50 against Cytochrome P450 2C9, on Cytochrome P450 2D6 and on Cytochrome P450 3A4 was > 100 µM each time.

On to `CC(=O)N1CCN(Cc2ccnc(Nc3ncc(C#N)s3)c2)CC1`, for which the IC50 was 0.041 µM in [1] and 0.013 µM in data set [2]. This molecule also returned a logP in data set [5] of 2.05. Further, in data set [6], the half-life was 7.2 h. Besides, the clearance in data set [7] was determined as 1.2 mL/min/kg. Besides, in data set [8], the Vd is 0.72 L/kg. In addition, in [9], the bioavailability amounted to 87%. For the same molecule, in the data set with Canis familiaris [15], the outcome was inactive.

Regarding `CS(=O)(=O)C1CCN(Cc2ccnc(Nc3ncc(C#N)s3)c2)CC1`, the IC50 was determined as 0.031 µM in data set [1] and 0.007 µM in data set [2]. The molecule further yielded a logP in data set [5] of 2.06. The clearance in data set [7] is 1.8 mL/min/kg. In addition, the Vd in [8] was 0.96 L/kg. Further, the bioavailability in data set [9] stood at 95%.

As to `CNC(=O)N1CCN(Cc2ccnc(N(c3ncc([14C]#N)s3)C3O[C@H](C(=O)O)[C@@H](O)[C@H](O)[C@H]3O)c2)CC1` (stereo partly specified), the Stability was determined as 37.6% with Rattus norvegicus and 63.3% in the data set on Rhesus monkey.

For `N#Cc1cnc(Nc2cc(CN3CCOCC3)ccn2)s1`, the IC50 in [1] was 0.043 µM; in data set [2], 0.008 µM. This molecule had a half-life in [10] of 2.5 h. Moreover, in data set [11], the clearance was 12.4 mL/min/kg. Further, the Vd in data set [12] came out at 1 L/kg.

Turning to `CC(=O)N1CCN(Cc2ccnc(Nc3ncc(-c4ccccc4)s3)c2)CC1`, the IC50 in data set [1] amounted to 0.043 µM; in data set [2] it was 0.008 µM; in [4] it was 0.24 µM.

Turning to `CNC(=O)N1CCN(Cc2ccnc(Nc3ncc(C#N)s3)c2)CC1`, the IC50 in [1] is 0.027 µM; in data set [2], 0.012 µM; in data set [4] it was 9.28 µM; at Cytochrome P450 2C9 it was > 50 µM; on Cytochrome P450 2D6 it was > 50 µM; on Cytochrome P450 3A4, > 50 µM. The same molecule gave an IC50 in data set [21] of 0.09 µM. This molecule also had a logP in [5] of 2.06. Further, the clearance in data set [7] was found to be 0.51 mL/min/kg; in data set [16] it was 13.3 mL/min/kg; in [18], 17.2 mL/min/kg. The Vd in data set [8] worked out at 0.72 L/kg; in [17] it was 1.5 L/kg; in data set [19], 1.3 L/kg. For the same molecule, the bioavailability in data set [9] was determined as 99%; in [20], 43%.
